Assay results taken from article PMC5615155 (Toxicology Reports, 2017).
Several values for one entry are separate records, joined by “and”; a condition that tells them apart may be missing. Equal entries are not always repeated. Entries after “also recorded” stand apart in the source; their conditions may differ.

Assays:
[1] = in vitro microsomal metabolism; format: in vitro ADME, Sprague-Dawley rat; details: 10 μM, 0.5 mg/mL, +NADPH, 120 min
[2] = tested on: human peripheral blood lymphocytes (HPBL); assay: in vitro micronucleus test; format: cell-based
Summary of the method: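 HPBL micronucleus test per OECD 487, GLP. Exposures: 4 h −S9, 4 h +S9 (Aroclor 1254-induced male rat liver), 24 h −S9. DMSO solvent; positive controls vinblastine (−S9) and cyclophosphamide (+S9). 4 h cultures were washed, then 20 h in cytochalasin B 6.0 μg/mL. Dose range from preliminary toxicity test (0.2–2000 μg/mL). Duplicate cultures: CBPI from ≥1000 cells; ≥2000 binucleated cells scored.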

[3] = toxicokinetics in 13-week dietary study; format: in vivo, Sprague-Dawley rats
[4] = cited from earlier work
CYP2C9 = CYP2C9 (Homo sapiens, UniProt P11712); assay: CYP inhibition, spectrofluorimetric; format: biochemical; details: recombinant human CYP2C9 expressed in insect Sf9 cells
Sequence of CYP2C9 (P11712 whole entry, canonical isoform): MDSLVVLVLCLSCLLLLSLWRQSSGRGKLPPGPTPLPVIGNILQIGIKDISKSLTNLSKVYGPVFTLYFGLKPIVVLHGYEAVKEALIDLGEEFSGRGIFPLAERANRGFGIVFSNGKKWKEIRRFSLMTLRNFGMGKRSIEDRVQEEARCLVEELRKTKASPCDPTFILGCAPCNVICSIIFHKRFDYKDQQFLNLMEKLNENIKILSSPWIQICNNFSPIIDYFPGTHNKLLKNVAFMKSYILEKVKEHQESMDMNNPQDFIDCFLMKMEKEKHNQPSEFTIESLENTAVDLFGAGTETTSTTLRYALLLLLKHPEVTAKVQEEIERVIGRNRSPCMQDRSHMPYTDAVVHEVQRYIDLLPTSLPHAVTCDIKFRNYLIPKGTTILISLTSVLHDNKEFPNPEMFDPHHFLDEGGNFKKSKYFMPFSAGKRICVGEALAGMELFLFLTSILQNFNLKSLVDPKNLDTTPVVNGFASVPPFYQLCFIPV
Summary of the method: (§1)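 Inhibition was assayed with recombinant human CYP isoforms expressed in insect Sf9 cells. Turnover of spectrofluorimetric substrates was read by fluorescence. Test compound was tested at a single concentration of 10 μM.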

[5] = excretion in feces and urine; format: in vivo, Sprague-Dawley rats
solubility / dissolution = format: physicochemical; details: S8069 at 10 mg/mL; S2218 at all dose levels
CYP2C19 = CYP2C19 (Homo sapiens, UniProt P33261); assay: CYP inhibition, spectrofluorimetric; format: biochemical; details: recombinant human CYP2C19 expressed in insect Sf9 cells
Sequence of CYP2C19 (P33261 whole entry): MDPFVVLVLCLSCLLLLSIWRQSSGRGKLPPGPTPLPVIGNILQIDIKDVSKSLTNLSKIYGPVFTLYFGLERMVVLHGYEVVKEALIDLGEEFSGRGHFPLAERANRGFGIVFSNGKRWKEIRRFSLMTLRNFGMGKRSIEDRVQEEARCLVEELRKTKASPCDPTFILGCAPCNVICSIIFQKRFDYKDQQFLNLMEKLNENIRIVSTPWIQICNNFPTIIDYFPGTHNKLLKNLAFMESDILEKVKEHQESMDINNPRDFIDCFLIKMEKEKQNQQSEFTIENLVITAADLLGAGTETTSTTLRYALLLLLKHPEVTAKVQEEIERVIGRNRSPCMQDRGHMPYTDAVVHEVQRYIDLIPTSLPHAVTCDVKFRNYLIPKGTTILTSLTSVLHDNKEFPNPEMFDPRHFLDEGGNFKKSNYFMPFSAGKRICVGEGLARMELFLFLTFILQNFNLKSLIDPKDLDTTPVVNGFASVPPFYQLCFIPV
Summary of the method: as §1

[6] = single-dose pharmacokinetics and oral bioavailability; format: in vivo, Sprague-Dawley rats; details: for clearance: CL, S2218 iv 1 mg/kg bw
[7] = female, Sprague-Dawley, rat, plasma, iv, 1 mg/kg
[8] = female, Sprague-Dawley, rat, plasma, po, 10 mg/kg
[9] = female, Sprague-Dawley, rat, plasma, po, 30 mg/kg
[10] = female, Sprague-Dawley, rat, plasma, po, 100 mg/kg
[11] = male, Sprague-Dawley, rat, plasma, iv, 1 mg/kg
[12] = male, Sprague-Dawley, rat, plasma, po, 10 mg/kg
[13] = male, Sprague-Dawley, rat, plasma, po, 30 mg/kg
[14] = male, Sprague-Dawley, rat, plasma, po, 100 mg/kg

For Cc1cc(C(=O)NC(C)(C)COc2cccc3c2C(N)=NS(=O)(=O)N3)cc(C)n1 [S2218, N-(1-((4-amino-2,2-dioxido-1H-benzo[c][1,2,6]thiadiazin-5-yl)oxy)-2-methylpropan-2-yl)-2,6-dimethylisonicotinamide], the “% MS (EIC) peak area of parent relative to time 0” value [1] was 96.5 ± 0.4%, the “Micronucleus formation (in vitro), result” value ([2]; 250–1000 μg/mL, 24 h exposure, −S9) was “negative for the induction of micronuclei” and the “Micronucleus formation (in vitro), result” value ([2]; 500–2000 μg/mL, 4 h exposure, ±S9) was “neither clastogenic nor aneugenic; also recorded: negative for the induction of micronuclei”. The “cytotoxicity (55 ± 5% CBPI relative to vehicle control)” value ([2]; micronucleus assay, any dose, three treatment conditions) was “not observed”, the “concentration with visible precipitate” value ([2]; non-activated 24 h exposure) was ≥ 1000 µg/mL and the “concentration with visible precipitate” value ([2]; non-activated and S9-activated 4 h exposure) was 2000 µg/mL. For the same compound, the “ACUM Ratio (dose-normalized AUC0-24h Day 91/Day 7)” value ([3]; 30 mg/kg bw, M + F) was 1.88, the “ACUM Ratio (dose-normalized AUC0-24h Day 91/Day 7)” value ([3]; 70 mg/kg bw, M + F) was 0.954 and the “ACUM Ratio (dose-normalized AUC0-24h Day 91/Day 7)” value ([3]; 140 mg/kg bw, F) was 0.768. The “ACUM Ratio (dose-normalized AUC0-24h Day 91/Day 7)” value ([3]; 140 mg/kg bw, M) was 4.55, the “ACUM Ratio (dose-normalized AUC0-24h Day 91/Day 7)” value ([3]; 140 mg/kg bw, M + F) was 2.30 and the “photostability to UV light vs S6973 and S617” value [4] was “significantly improved photostability”. For the same compound, the inhibition at 10 μM (CYP2C9) was ≤ 7%, the “% Recovery of S2218” value ([5]; feces + urine, female, 0–72 h) was 90.0% and 90.0 ± 7.5% and the “% Recovery of S2218” value ([5]; feces + urine, male, 0–72 h) was 82.1% and 82.1 ± 15.4%. The “% Recovery of S2218” value ([5]; feces + urine, overall (M+F), 0–72 h) was 86.07%, the “% Recovery of S2218” value ([5]; feces, female, 0–24 h) was 82.19% and 82.19 ± 10.89% and the “% Recovery of S2218” value ([5]; feces, female, 0–72 h) was 89.79% and 89.79 ± 7.63%. For the same compound, the “% Recovery of S2218” value ([5]; feces, female, 24–48 h) was 7.504 ± 6.517%, the “% Recovery of S2218” value ([5]; feces, female, 48–72 h) was 0.152 ± 0.062% and the “% Recovery of S2218” value ([5]; feces, male, 0–24 h, S8069 10 mg/kg bw oral) was 76.68% and 76.68 ± 13.82%. The “% Recovery of S2218” value ([5]; feces, male, 0–72 h) was 82.08% and 82.08 ± 15.35%, the “% Recovery of S2218” value ([5]; feces, male, 24–48 h) was 5.247 ± 4.432% and the “% Recovery of S2218” value ([5]; feces, male, 48–72 h) was 0.298 ± 0.225%. For the same compound, the “% Recovery of S2218” value ([5]; urine, female, 0–24 h) was 0.202 ± 0.216%, the “% Recovery of S2218” value ([5]; urine, female, 0–72 h) was 0.230% and 0.230 ± 0.252% and the “% Recovery of S2218” value ([5]; urine, female, 24–48 h) was 0.020 ± 0.027%. The “% Recovery of S2218” value ([5]; urine, female, 48–72 h) was 0.008 ± 0.010%, the “% Recovery of S2218” value ([5]; urine, male, 0–24 h) was 0.036 ± 0.025% and the “% Recovery of S2218” value ([5]; urine, male, 0–72 h) was 0.044% and 0.044 ± 0.022%. For the same compound, the “% Recovery of S2218” value ([5]; urine, male, 24–48 h) was 0.007 ± 0.004%, the “% Recovery of S2218” value ([5]; urine, male, 48–72 h) was 0.001 ± 0.001% and the “% Recovery of S2218” value ([5]; urine, overall (M+F), 0–72 h) was 0.137%. The “state in 1% methylcellulose dosing formulation” value (solubility / dissolution) was “formed a suspension”, the inhibition at 10 μM (CYP2C19) was ≤ 7% and the “female/male ratio of mean AUClast” value ([6]; IV 1 mg/kg) was 0.88. The “female/male ratio of mean Cmax” value ([6]; IV 1 mg/kg) was 1.06, the t1/2 ([6]; S2218 oral gavage 10 mg/kg bw, M, 10 mg/kg) was 45.8 ± 4.38 min and the bioavailability ([6]; both, Sprague-Dawley, rat, plasma, po, %F, both test articles, male and female rats, all doses) was 0.14 to 0.77%. The AUC(0-t) [6, 7] was 440 ± 57.1 ng·h/mL, the Cmax [6, 7] was 3.15 ± 0.399 µg/mL and the Tmax [6, 7] was 1.98 min. For the same compound, the Vd [6, 7] was 0.575 L/kg, the clearance ([6]; female, Sprague-Dawley, rat, plasma, iv, 1 mg/kg, F) was 38.3 mL/min/kg and the half-life ([6]; female, Sprague-Dawley, rat, plasma, iv, 1 mg/kg, t1/2, S2218 iv 1 mg/kg bw, F) was 10.4 ± 0.24 min. For the same compound, the AUC(0-t) [6, 8] was 19.1 ± 10.5 ng·h/mL, the Cmax [6, 8] was 0.0221 ± 0.00855 µg/mL and the Tmax [6, 8] was 18.8 ± 7.5 min. The AUC(0-t) [6, 9] was 37.7 ± 14 ng·h/mL, the Cmax [6, 9] was 0.0368 ± 0.0148 µg/mL and the Tmax [6, 9] was 18.8 ± 7.5 min. For the same compound, the AUC(0-t) [6, 10] was 65.9 ± 34.6 ng·h/mL, the Cmax [6, 10] was 0.0387 ± 0.0204 µg/mL and the Tmax [6, 10] was 15 min. The half-life ([6]; female, Sprague-Dawley, rat, plasma, po, mean t1/2 of S2218 in plasma, oral dose of S2218 or S8069, female rats) was 45 to 75 min, the “CL as % of hepatic blood flow” value ([6]; iv, F) was 69.6% and the “Vss as % of total body water volume” value ([6]; iv, F) was 86.1%. For the same compound, the “CL as % of hepatic blood flow” value ([6]; iv, M) was 60.9%, the “Vss as % of total body water volume” value ([6]; iv, M) was 80.2% and the AUC(0-t) [6, 11] was 500 ± 47.9 ng·h/mL. The Cmax [6, 11] was 2.98 ± 0.291 µg/mL, the Tmax [6, 11] was 1.98 min and the Vd [6, 11] was 0.536 L/kg. The clearance ([6]; male, Sprague-Dawley, rat, plasma, iv, 1 mg/kg, M) was 33.5 mL/min/kg, the half-life ([6]; male, Sprague-Dawley, rat, plasma, iv, 1 mg/kg, t1/2, S2218 iv 1 mg/kg bw, M) was 11.1 ± 1.56 min and the AUC(0-t) [6, 12] was 18.1 ± 4.84 ng·h/mL. The Cmax [6, 12] was 0.0168 ± 0.00603 µg/mL, the Tmax [6, 12] was 18.8 ± 7.5 min and the AUC(0-t) [6, 13] was 33.2 ± 20.7 ng·h/mL. For the same compound, the Cmax [6, 13] was 0.0312 ± 0.0146 µg/mL, the Tmax [6, 13] was 22.5 ± 8.64 min and the AUC(0-t) [6, 14] was 96.6 ± 31.4 ng·h/mL. For the same compound, the Cmax [6, 14] was 0.0763 ± 0.0288 µg/mL, the Tmax [6, 14] was 20 ± 8.64 min and the half-life ([6]; male, Sprague-Dawley, rat, plasma, po, mean t1/2 of S2218 in plasma, oral dose of S2218 or S8069, male rats) was 40.2 to 51.6 min.
